Source: ChEMBL document CHEMBL4382221, “First-in-class DAPK1/CSF1R dual inhibitors: Discovery of 3,5-dimethoxy-N-(4-(4-methoxyphenoxy)-2-((6-morpholinopyridin-3-yl)amino)pyrimidin-5-yl)benzamide as a potential anti-tauopathies agent” (Eur J Med Chem, 2019)
Each block holds one compound with its values, some of them ahead of it. Active and inactive are the calls of the source. No cut-off for these calls is given here.

What was measured:
[1] = target: T1, Death-associated protein kinase 1 (Homo sapiens, UniProt P53355); experiment: Inhibition of human DAPK1 (1 to 363 residues) at 20 uM using KKLNRTLSFAEPG as substrate after 120 mins in presence of 10 uM [gamma-33P]-ATP by filtration method relative to control
Outline: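 Radiometric HotSpot kinase assay with 10 μM ATP. Compound tested at a single 20 μM concentration, reported as mean % inhibition from two independent experiments.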
Target sequence in this assay (P53355 whole entry, looked up, the tested form may be a part): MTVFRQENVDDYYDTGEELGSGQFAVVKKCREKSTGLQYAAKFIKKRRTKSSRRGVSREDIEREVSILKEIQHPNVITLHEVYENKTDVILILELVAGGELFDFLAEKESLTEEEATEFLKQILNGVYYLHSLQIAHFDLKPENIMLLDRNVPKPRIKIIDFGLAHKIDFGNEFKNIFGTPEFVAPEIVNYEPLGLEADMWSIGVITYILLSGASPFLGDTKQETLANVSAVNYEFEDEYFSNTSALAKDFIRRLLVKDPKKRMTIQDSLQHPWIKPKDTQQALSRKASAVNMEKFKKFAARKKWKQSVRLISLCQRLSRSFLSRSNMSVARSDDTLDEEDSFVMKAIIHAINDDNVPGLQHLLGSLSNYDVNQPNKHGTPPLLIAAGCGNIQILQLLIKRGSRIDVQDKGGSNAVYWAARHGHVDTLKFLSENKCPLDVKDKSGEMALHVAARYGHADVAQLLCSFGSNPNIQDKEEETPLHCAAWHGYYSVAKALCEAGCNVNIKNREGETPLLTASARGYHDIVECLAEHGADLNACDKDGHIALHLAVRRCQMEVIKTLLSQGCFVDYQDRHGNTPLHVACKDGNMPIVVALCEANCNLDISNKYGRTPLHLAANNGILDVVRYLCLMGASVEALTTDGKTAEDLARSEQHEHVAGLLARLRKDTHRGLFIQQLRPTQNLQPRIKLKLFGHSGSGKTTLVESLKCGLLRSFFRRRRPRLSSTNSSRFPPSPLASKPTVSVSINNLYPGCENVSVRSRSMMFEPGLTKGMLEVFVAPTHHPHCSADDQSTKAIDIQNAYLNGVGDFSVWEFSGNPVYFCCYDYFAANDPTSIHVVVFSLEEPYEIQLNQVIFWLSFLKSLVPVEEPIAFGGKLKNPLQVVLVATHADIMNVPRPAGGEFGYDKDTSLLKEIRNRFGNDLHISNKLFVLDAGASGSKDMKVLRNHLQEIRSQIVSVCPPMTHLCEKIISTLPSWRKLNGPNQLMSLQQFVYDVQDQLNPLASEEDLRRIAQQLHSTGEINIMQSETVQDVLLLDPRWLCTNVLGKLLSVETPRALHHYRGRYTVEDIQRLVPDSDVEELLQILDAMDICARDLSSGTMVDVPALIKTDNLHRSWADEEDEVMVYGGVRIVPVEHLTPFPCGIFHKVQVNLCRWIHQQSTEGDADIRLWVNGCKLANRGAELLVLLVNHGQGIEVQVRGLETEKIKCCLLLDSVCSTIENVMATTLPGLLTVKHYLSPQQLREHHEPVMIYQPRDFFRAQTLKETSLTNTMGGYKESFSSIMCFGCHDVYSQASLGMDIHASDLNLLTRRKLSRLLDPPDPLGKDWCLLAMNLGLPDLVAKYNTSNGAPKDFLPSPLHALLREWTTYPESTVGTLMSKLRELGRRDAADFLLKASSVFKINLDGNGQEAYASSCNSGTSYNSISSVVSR

[2] = target: T2, Macrophage colony-stimulating factor 1 receptor (Homo sapiens, UniProt P07333); experiment: Inhibition of human CSF1R at 10 uM using poly[Glu:Tyr] (4:1) as substrate after 120 mins in presence of 10 uM [gamma-33P]-ATP by filtration method relative to control
Outline: (§1)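 Radiometric HotSpot assay measuring substrate phosphorylation directly, with 10 μM ATP. Single-dose screen at 10 μM in duplicate, reported as mean % inhibition from two independent experiments.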

[3] = target: T1, Death-associated protein kinase 1; experiment: Inhibition of DAPK1 in HEK293 tau-BiFC cells assessed as reduction in forskolin-induced tau aggregation at 1 to 50 uM after 48 hrs by Hoechst staining based HCS analysis; assay type: cell-based
Outline: (§2)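 HEK293 cells expressing tau-BiFC were exposed to compounds at 50, 10 and 1 μM with forskolin (30 μM) as the tau aggregation activator for 48 h. BiFC fluorescence intensity was quantified as the read-out. Data are mean ± SD.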
Target sequence in this assay (P53355 whole entry, looked up, the tested form may be a part): as above

[4] = target: T1, Death-associated protein kinase 1; experiment: Inhibition of human DAPK1 (1 to 363 residues) using KKLNRTLSFAEPG as substrate after 120 mins in presence of 10 uM [gamma-33P]-ATP by filtration method
Outline: (§3)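 Radiometric HotSpot assay with direct measurement of phosphorylated substrate at 10 μM ATP. IC50 was taken from a duplicate 10-dose series, 3-fold dilutions starting at 20 μM, reported as mean.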
Target sequence in this assay (P53355 whole entry, the tested form may be a part): as the sequence (P53355 whole entry, looked up, the tested form may be a part) above

[5] = target: T2, Macrophage colony-stimulating factor 1 receptor; experiment: Inhibition of human CSF1R using poly[Glu:Tyr] (4:1) as substrate after 120 mins in presence of 10 uM [gamma-33P]-ATP by filtration method; outline: as §3
[6] = target: T1, Death-associated protein kinase 1; experiment: Inhibition of human DAPK1 (1 to 363 residues) at 10 uM using KKLNRTLSFAEPG as substrate after 120 mins in presence of 10 uM [gamma-33P]-ATP by filtration method relative to control; outline: as §1
Target sequence in this assay (P53355 whole entry, looked up, the tested form may be a part): as above

[7] = Effective permeability of the compound at 50 uM after 4 hrs by PAMPA; assay type: ADME; conditions: read-out: Peff
Outline: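 Parallel artificial membrane permeability assay across a BBB-PAMPA lipid membrane, reporting effective permeability (Pe) in 10^-6 cm/sec. […] Pe above 0.4 was taken as highly permeable, and above 10 as highly CNS bioavailable.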

[8] = target: T1, Death-associated protein kinase 1; experiment: Inhibition of DAPK1 in HEK293 tau-BiFC cells assessed as reduction in forskolin-induced tau aggregation at 10 uM after 48 hrs by Hoechst staining based HCS analysis; assay type: cell-based; outline: as §2
Target sequence in this assay (P53355 whole entry, looked up, the tested form may be a part): as above

[9] = target: T1, Death-associated protein kinase 1; experiment: Inhibition of DAPK1 in HEK293 tau-BiFC cells assessed as reduction in forskolin-induced tau aggregation at 50 uM after 48 hrs by Hoechst staining based HCS analysis; assay type: cell-based; outline: as §2
Target sequence in this assay (P53355 whole entry, looked up, the tested form may be a part): as above

[10] = target: Serine/threonine-protein kinase pim-1 (Homo sapiens) (UniProt P11309); experiment: Inhibition of human PIM1 at 10 uM using KKRNRTLTK as substrate after 120 mins [gamma-33P]-ATP by filtration method
Outline: (§4)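 Radiometric kinase selectivity panel of 47 kinases, with compound at 10 μM. Data are means ± SD of two independent experiments.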

BV-2 = experiment: Anti-neuroinflammatory activity in mouse BV2 cells assessed as inhibition of LPS-stimulated NO production at 10 uM preincubated for 1 hr followed by LPS stimulation for 23 hrs by Griess reagent based assay relative to control; assay type: functional
Outline: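 Mouse BV-2 microglia were stimulated with LPS, with or without compound at 10 μM, and NO production was measured. Values are means ± SD of five independent experiments.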

[11] = Effective permeability of the compound at 12.5 uM after 4 hrs by PAMPA; assay type: ADME; conditions: read-out: Peff
Outline: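 BBB-PAMPA lipid membrane permeability was measured as effective permeability Pe (10^-6 cm/sec), with compound tested at 12.5 μM. Results are means ± SD of three independent experiments.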

[12] = target: Calcium/calmodulin-dependent protein kinase type II subunit alpha (Homo sapiens) (UniProt Q9UQM7); experiment: Inhibition of human CAMK2a at 10 uM using KKALRRQETVDAL as substrate after 120 mins [gamma-33P]-ATP by filtration method; outline: as §4
[13] = target: T1, Death-associated protein kinase 1; experiment: Inhibition of human DAPK1 (1 to 363 residues) using KKLNRTLSFAEPG as substrate after 120 mins [gamma-33P]-ATP by filtration method; outline: as §3
Target sequence in this assay (P53355 whole entry, the tested form may be a part): as the sequence (P53355 whole entry, looked up, the tested form may be a part) above

[14] = target: Voltage-gated inwardly rectifying potassium channel KCNH2 (Homo sapiens, UniProt Q12809); experiment: Inhibition of red tracer binding to human ERG expressed in membranes preincubated for 10 to 15 mins followed by tracer addition measured after 3 hrs by fluorescence polarization assay
[15] = target: T2, Macrophage colony-stimulating factor 1 receptor; experiment: Inhibition of human CSF1R using poly[Glu:Tyr] (4:1) as substrate after 120 mins in presence of 100 uM [gamma-33P]-ATP by filtration method
Outline: (§5)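 CSF1R radiometric kinase assay with dose-response curves at 1, 10 and 100 μM ATP. IC50 was calculated at each ATP concentration, and Ki was derived.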

[16] = target: T2, Macrophage colony-stimulating factor 1 receptor; experiment: Inhibition of human CSF1R using poly[Glu:Tyr] (4:1) as substrate after 120 mins in presence of 1 uM [gamma-33P]-ATP by filtration method; outline: as §5
[17] = target: Platelet-derived growth factor receptor alpha (Homo sapiens) (UniProt P16234); experiment: Inhibition of human PDGFRalpha at 10 uM using poly[Glu:Tyr] (4:1) as substrate after 120 mins [gamma-33P]-ATP by filtration method; outline: as §4
[18] = target: T1, Death-associated protein kinase 1; experiment: Inhibition of human DAPK1 (1 to 363 residues) using KKLNRTLSFAEPG as substrate after 120 mins in presence of 100 uM [gamma-33P]-ATP by filtration method
Outline: (§6)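 Dose-response curves were run at 1, 10 and 100 μM ATP, giving an IC50 at each ATP level; Ki was calculated.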
Target sequence in this assay (P53355 whole entry, the tested form may be a part): as the sequence (P53355 whole entry, looked up, the tested form may be a part) above

[19] = target: Proto-oncogene tyrosine-protein kinase Src (Homo sapiens) (UniProt P12931); experiment: Inhibition of human c-SRC at 10 uM using poly[Glu:Tyr] (4:1) as substrate after 120 mins [gamma-33P]-ATP by filtration method; outline: as §4
[20] = Cytotoxicity against LPS-stimulated mouse BV2 cells assessed as cell viability at 10 uM after 24 hrs by MTT assay relative to control; assay type: cell-based, BV-2; conditions: read-out: Activity
Outline: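 BV-2 cell viability was measured in the presence of compound together with LPS and expressed relative to control. Values are means ± SD of five independent experiments.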

[21] = target: Death-associated protein kinase 3 (Homo sapiens) (UniProt O43293); experiment: Inhibition of human DAPK3 at 10 uM using KKLNRTLSFAEPG as substrate after 120 mins [gamma-33P]-ATP by filtration method; outline: as §4
[22] = target: T1, Death-associated protein kinase 1; experiment: Inhibition of DAPK1 in HEK293 tau-BiFC cells assessed as reduction in forskolin-induced tau aggregation at 16 uM after 48 hrs by Hoechst staining based HCS analysis relative to control; assay type: cell-based
Outline: (§7)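 HEK293 tau-BiFC cells were given forskolin (30 μM) and compound in a 5-dose series (1, 2, 4, 8, 16 μM) for 48 h. BiFC fluorescence was quantified and a cellular IC50 was derived from the series.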
Target sequence in this assay (P53355 whole entry, looked up, the tested form may be a part): as above

[23] = target: Tyrosine-protein kinase Lck (Homo sapiens) (UniProt P06239); experiment: Inhibition of human LCK at 10 uM using poly[Glu:Tyr] (4:1) as substrate after 120 mins [gamma-33P]-ATP by filtration method; outline: as §4
[24] = target: T1, Death-associated protein kinase 1; experiment: Inhibition of human DAPK1 (1 to 363 residues) using KKLNRTLSFAEPG as substrate after 120 mins in presence of 1 uM [gamma-33P]-ATP by filtration method; outline: as §6
Target sequence in this assay (P53355 whole entry, the tested form may be a part): as the sequence (P53355 whole entry, looked up, the tested form may be a part) above

[25] = target: T2, Macrophage colony-stimulating factor 1 receptor; experiment: Inhibition of human CSF1R using poly[Glu:Tyr] (4:1) as substrate after 120 mins in presence of [gamma-33P]-ATP by filtration method
[26] = target: T1, Death-associated protein kinase 1; experiment: Inhibition of DAPK1 in HEK293 tau-BiFC cells assessed as reduction in forskolin-induced tau aggregation after 48 hrs by Hoechst staining based HCS analysis; assay type: cell-based; outline: as §7
Target sequence in this assay (P53355 whole entry, the tested form may be a part): as the sequence (P53355 whole entry, looked up, the tested form may be a part) above

[27] = target: Leucine-rich repeat serine/threonine-protein kinase 2 (Homo sapiens) (UniProt Q5S007); experiment: Inhibition of human LRRK2 at 10 uM using RLGRDKYKTLRQIRQ as substrate after 120 mins [gamma-33P]-ATP by filtration method; outline: as §4
[28] = target: T3, Serine/threonine-protein kinase 17A (Homo sapiens) (UniProt Q9UEE5); experiment: Inhibition of human DRAK1 at 10 uM using KKLNRTLSFAEPG as substrate after 120 mins [gamma-33P]-ATP by filtration method; outline: as §4
T3 sequence (whole entry): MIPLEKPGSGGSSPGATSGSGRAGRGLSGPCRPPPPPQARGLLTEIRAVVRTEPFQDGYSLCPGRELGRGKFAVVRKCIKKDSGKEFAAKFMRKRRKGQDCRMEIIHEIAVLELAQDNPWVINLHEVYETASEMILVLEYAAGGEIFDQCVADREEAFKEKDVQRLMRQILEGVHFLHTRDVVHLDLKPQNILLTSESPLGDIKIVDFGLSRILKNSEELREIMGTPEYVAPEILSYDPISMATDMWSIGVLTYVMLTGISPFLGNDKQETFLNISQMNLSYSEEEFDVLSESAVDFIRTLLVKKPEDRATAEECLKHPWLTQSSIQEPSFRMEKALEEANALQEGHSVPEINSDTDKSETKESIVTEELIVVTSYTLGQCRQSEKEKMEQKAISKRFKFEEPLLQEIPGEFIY

[29] = target: Platelet-derived growth factor receptor beta (Homo sapiens) (UniProt P09619); experiment: Inhibition of human PDGFRbeta at 10 uM using poly[Glu:Tyr] (4:1) as substrate after 120 mins [gamma-33P]-ATP by filtration method; outline: as §4
[30] = target: Death-associated protein kinase 2 (Homo sapiens) (UniProt Q9UIK4); experiment: Inhibition of human DAPK2 at 10 uM using KKLNRTLSFAEPG as substrate after 120 mins [gamma-33P]-ATP by filtration method; outline: as §4
[31] = target: Tyrosine-protein kinase Lyn (Homo sapiens) (UniProt P07948); experiment: Inhibition of human LYN at 10 uM using poly[Glu:Tyr] (4:1) as substrate after 120 mins [gamma-33P]-ATP by filtration method; outline: as §4
Chain of Tyrosine-protein kinase Lyn (Homo sapiens) (P07948 2-512 limits assumed): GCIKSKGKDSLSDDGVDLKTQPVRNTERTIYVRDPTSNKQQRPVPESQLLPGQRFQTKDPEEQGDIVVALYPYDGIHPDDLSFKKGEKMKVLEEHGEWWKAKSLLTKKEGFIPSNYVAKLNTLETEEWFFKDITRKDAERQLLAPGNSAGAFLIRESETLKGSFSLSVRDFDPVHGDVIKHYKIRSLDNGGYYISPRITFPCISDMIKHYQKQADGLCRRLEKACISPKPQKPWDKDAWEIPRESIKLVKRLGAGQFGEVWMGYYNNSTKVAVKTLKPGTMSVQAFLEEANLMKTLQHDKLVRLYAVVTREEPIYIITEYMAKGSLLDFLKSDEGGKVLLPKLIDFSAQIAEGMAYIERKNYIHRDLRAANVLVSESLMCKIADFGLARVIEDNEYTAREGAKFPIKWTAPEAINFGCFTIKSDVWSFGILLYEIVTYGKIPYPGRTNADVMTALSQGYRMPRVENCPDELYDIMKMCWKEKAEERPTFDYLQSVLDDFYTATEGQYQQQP

T2 sequence (P07333 whole entry): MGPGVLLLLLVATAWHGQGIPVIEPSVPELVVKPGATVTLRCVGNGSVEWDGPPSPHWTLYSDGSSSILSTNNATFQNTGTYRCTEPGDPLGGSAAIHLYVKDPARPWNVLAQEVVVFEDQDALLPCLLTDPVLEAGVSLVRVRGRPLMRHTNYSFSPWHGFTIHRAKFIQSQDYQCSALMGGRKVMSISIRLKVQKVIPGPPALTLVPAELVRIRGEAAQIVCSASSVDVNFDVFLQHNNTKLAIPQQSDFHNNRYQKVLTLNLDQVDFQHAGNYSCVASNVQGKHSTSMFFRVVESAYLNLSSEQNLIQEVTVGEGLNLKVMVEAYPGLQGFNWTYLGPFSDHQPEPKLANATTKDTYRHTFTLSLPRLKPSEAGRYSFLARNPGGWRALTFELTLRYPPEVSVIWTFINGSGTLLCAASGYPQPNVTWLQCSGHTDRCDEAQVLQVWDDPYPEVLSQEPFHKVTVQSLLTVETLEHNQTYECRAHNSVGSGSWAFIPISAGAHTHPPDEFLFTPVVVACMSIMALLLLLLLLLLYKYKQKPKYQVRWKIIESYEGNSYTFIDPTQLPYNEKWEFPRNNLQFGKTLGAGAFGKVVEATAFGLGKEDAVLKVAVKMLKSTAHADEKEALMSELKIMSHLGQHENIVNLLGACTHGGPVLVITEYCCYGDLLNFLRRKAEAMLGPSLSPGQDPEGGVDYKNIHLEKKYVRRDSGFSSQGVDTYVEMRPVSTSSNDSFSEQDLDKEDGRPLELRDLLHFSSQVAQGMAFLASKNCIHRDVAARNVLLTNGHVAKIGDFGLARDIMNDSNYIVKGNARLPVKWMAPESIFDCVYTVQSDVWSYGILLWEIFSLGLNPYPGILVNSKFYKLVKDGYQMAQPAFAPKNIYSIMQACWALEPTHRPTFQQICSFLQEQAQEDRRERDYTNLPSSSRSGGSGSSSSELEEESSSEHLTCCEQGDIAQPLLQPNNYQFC
Chain of Death-associated protein kinase 2 (Homo sapiens) (Q9UIK4 whole entry, looked up): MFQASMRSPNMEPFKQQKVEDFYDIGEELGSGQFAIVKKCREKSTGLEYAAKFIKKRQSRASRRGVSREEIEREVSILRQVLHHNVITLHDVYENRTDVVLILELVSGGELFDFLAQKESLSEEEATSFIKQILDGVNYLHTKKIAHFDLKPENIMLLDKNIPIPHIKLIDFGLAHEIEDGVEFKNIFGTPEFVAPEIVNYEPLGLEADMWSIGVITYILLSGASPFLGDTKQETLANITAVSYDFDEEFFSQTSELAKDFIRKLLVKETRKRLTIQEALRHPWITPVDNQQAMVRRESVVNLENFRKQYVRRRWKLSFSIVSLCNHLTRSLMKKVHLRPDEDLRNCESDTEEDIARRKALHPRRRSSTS

SMILES: NC(=O)Nc1cnc(Nc2ccc(N3CCOCC3)cc2)nc1Oc1ccc(C(F)(F)F)cc1
inhibition [1]: 44.9%
inhibition [2]: 59.6%
inhibition [3]: inactive
IC50 [4]: 14300 nM

SMILES: CC(=O)[C@H]1CC[C@H]2[C@@H]3CCC4=CC(=O)CC[C@]4(C)[C@H]3CC[C@]12C [PROGESTERONE]
Papp at 4 h, 50 µM [7]: 33.3 ×10⁻⁶ cm/s

SMILES: COc1ccc(Oc2nc(Nc3ccc(F)cc3)ncc2NC(N)=O)cc1
inhibition [2]: 21%
inhibition [6]: 17.1%

More lines, main results first:

IC50 [5]: 4420 nM
inhibition [2]: 65%
SMILES: COc1ccc(Oc2nc(Nc3ccc(N4CCOCC4)cc3)ncc2NC(N)=O)cc1
inhibition [1]: 10.8%

inhibition [2]: 28.4%
SMILES: COc1ccc(Oc2nc(Nc3ccc(N4CCCCC4)nc3)ncc2NC(N)=O)cc1
inhibition [6]: 31.7%

inhibition [2]: 35.2%
SMILES: COc1ccc(Oc2nc(Nc3ccc(F)cc3)ncc2NC(=O)c2cc(OC)cc(OC)c2)cc1
inhibition [8]: inactive
IC50 [4]: 4290 nM
inhibition [9]: Active
inhibition [6]: 65%

inhibition [10]: inactive
Papp at 4 h, 12.5 µM [11]: 57 ×10⁻⁶ cm/s
IC50 [5]: 150 nM
inhibition [12]: inactive
inhibition [2]: 77.9%
IC50 [15]: 273 nM
IC50 [16]: 69 nM
inhibition [17]: inactive
inhibition [19]: Active
inhibition [23]: Active
Ki [25]: 129 nM
inhibition [27]: inactive
inhibition [28]: inactive
inhibition [29]: inactive
inhibition [31]: Active
SMILES: COc1ccc(Oc2nc(Nc3ccc(N4CCOCC4)nc3)ncc2NC(=O)c2cc(OC)cc(OC)c2)cc1
inhibition [8]: Active
inhibition at 10 µM (BV-2): 55%
Ki [13]: 581 nM
IC50 [14]: 17100 nM
IC50 [18]: 920 nM
IC50 [4]: 1250 nM
viability at 24 h, 10 µM [20]: > 92%
inhibition [21]: inactive
inhibition [22]: 100%
IC50 [24]: 2890 nM
IC50 [26]: 5000 nM
inhibition [9]: Active
inhibition [30]: inactive
inhibition [6]: 66.2%
